This note sets out measurements from ChEMBL document CHEMBL1151472, “In vitro interactions between tacrolimus and azoles against Candida albicans determined by different methods” (2008).

Structures are written as SMILES. ≈ marks a conversion by molar mass, not a printed value.

What all share (type): functional
Experiment [1] relates to Candida albicans. Briefly: Antimicrobial activity against azole-resistant Candida albicans isolate CA135 after 48 hrs by broth microdilution method. Conditions: isolate CA135, 48 h. The gist of the method:
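CLSI M27-A2 broth microdilution was run in RPMI 1640 (pH 7.0, 2% dextrose, 0.165 M MOPS). Inoculum was 2.5 × 10^3 CFU/ml, incubated 35°C for 48 h without shaking. Plates were read visually (0–5 scale) and at OD 492 nm. MIC80 = lowest concentration giving an 80% absorbance decrease vs drug-free control. Triplicate.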
A general note: Broth dilution looks for growth in wells or tubes with falling amounts of substance.

The subject of experiment [2] is Candida albicans. Briefly: Antimicrobial activity against azole-susceptible Candida albicans isolate CA5 co-treated with calcineurin signaling inhibitor tacrolimus after 48 hrs by microdilution checkerboard technique. Conditions: isolate CA5, 48 h. In outline:
(§1)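 Checkerboard microdilution in MOPS-buffered RPMI 1640 (pH 7.0, 2% dextrose) with 2.5 × 10^3 CFU/ml for 48 h at 35°C. Final FK506 was 0.002–0.125 μg/ml. Azole finals were FLC 0.125–128 μg/ml, and ITR and VRC 0.008–8 μg/ml. MIC80 is an 80% OD492 decrease vs drug-free control. Interaction was scored by FICI (synergy ≤0.5, antagonism >4) and by ΔE from triplicates.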

In experiment [3] the test system is Candida albicans. Briefly: Antimicrobial activity against azole-resistant Candida albicans isolate CA10 assessed as growth at 64 ug/ml co-treated with 0.031 ug/ml calcineurin signaling inhibitor tacrolimus after 48 hrs by microdilution checkboard technique relative to control. On the set-up: scale not given: the % may be the effect or the level left. In outline:
(§2)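 Checkerboard microdilution in RPMI 1640 (pH 7.0, 2% dextrose, 0.165 M MOPS). Azole dilutions run along columns and FK506 along rows, at 4× final concentration. Final inoculum 2.5 × 10^3 CFU/ml from Sabouraud-subcultured cells. Incubated 35°C for 48 h; OD read at 492 nm. Background from microorganism-free plates subtracted. Growth % = well OD / drug-free well OD. Triplicate on different days, values averaged.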

The test system of experiment [4] is Candida albicans. The experiment is described as follows: Antimicrobial activity against azole-resistant Candida albicans isolate CA10 assessed as growth at 0.5 ug/ml co-treated with 0.016 ug/ml calcineurin signaling inhibitor tacrolimus after 48 hrs by microdilution checkboard technique relative to control. The arrangement: scale not given: the % may be the effect or the level left. In outline:
(§3)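 Checkerboard microdilution in MOPS-buffered RPMI 1640 (pH 7.0, 2% dextrose). Final ranges: azole 0.125–128 μg/ml (FLC) or 0.008–8 μg/ml (ITR, VRC), tacrolimus 0.002–0.125 μg/ml; solvent 1% in single-drug wells. Inoculum 2.5 × 10^3 CFU/ml, 35°C, 48 h. Growth % = background-subtracted OD492 of each well / drug-free well. Triplicate on different days.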

The subject of experiment [5] is Candida albicans. The experiment is described as follows: Antimicrobial activity against azole-resistant Candida albicans isolate CA10 assessed as growth at 64 ug/ml co-treated with 0.008 ug/ml calcineurin signaling inhibitor tacrolimus after 48 hrs by microdilution checkboard technique relative to control. On the set-up: scale not given: the % may be the effect or the level left. In outline: (§4)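 CA10 in RPMI 1640 with 2% dextrose and 0.165 M MOPS, pH 7.0. Checkerboard used twofold dilutions, with azole alone in row H and the drug-free growth control in well H1. Final inoculum was 2.5 × 10^3 CFU/ml, incubated 35°C for 48 h, with OD read at 492 nm. Growth % = background-subtracted well OD / drug-free well OD. Run in triplicate on different days.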

Experiment [6] relates to Candida albicans. The experiment is described as follows: Antimicrobial activity against azole-resistant Candida albicans isolate CA10 assessed as growth at 4 ug/ml cotreated with 0.016 ug/ml calcineurin signaling inhibitor Tacrolimus after 48 hrs by microdilution checkboard technique relative to control. The arrangement: scale not given: the % may be the effect or the level left. In outline: as §4

The subject of experiment [7] is Candida albicans. Briefly: Antimicrobial activity against azole-resistant Candida albicans isolate CA10 assessed as growth at 0.25 ug/ml cotreated with 0.063 ug/ml calcineurin signaling inhibitor Tacrolimus after 48 hrs by microdilution checkboard technique relative to control. On the set-up: scale not given: the % may be the effect or the level left. In outline: as §2

The test system of experiment [8] is Candida albicans. The experiment is described as follows: Antimicrobial activity against azole-resistant Candida albicans isolate CA10 assessed as growth at 0.5 ug/ml co-treated with 0.125 ug/ml calcineurin signaling inhibitor tacrolimus after 48 hrs by microdilution checkboard technique relative to control. On the set-up: scale not given: the % may be the effect or the level left. The gist of the method:
as §3

The test system of experiment [9] is Candida albicans. Briefly: Antimicrobial activity against azole-susceptible Candida albicans isolate CA14 co-treated with calcineurin signaling inhibitor tacrolimus after 48 hrs by microdilution checkerboard technique. Conditions: isolate CA14, 48 h. In outline:
as §1

Experiment [10] relates to Candida albicans. Briefly: Antimicrobial activity against azole-resistant Candida albicans isolate CA10 assessed as growth at 4 ug/ml co-treated with 0.031 ug/ml calcineurin signaling inhibitor tacrolimus after 48 hrs by microdilution checkboard technique relative to control. The arrangement: scale not given: the % may be the effect or the level left. In outline: as §2

The subject of experiment [11] is Candida albicans. The experiment is described as follows: Antimicrobial activity against azole-resistant Candida albicans isolate CA10 assessed as growth at 64 ug/ml cotreated with 0.063 ug/ml calcineurin signaling inhibitor Tacrolimus after 48 hrs by microdilution checkboard technique relative to control. On the set-up: scale not given: the % may be the effect or the level left. In outline: as §4

The subject of experiment [12] is Candida albicans. Briefly: Antimicrobial activity against azole-resistant Candida albicans isolate CA10 assessed as growth at 16 ug/ml after 48 hrs by microdilution checkerboard technique relative to control. In outline: as §3
Experiment [13] relates to Candida albicans. The experiment is described as follows: Antimicrobial activity against azole-resistant Candida albicans isolate CA10 assessed as growth at 0.25 ug/ml cotreated with 0.004 ug/ml calcineurin signaling inhibitor Tacrolimus after 48 hrs by microdilution checkboard technique relative to control. On the set-up: scale not given: the % may be the effect or the level left. In outline:
as §2

The test system of experiment [14] is Candida albicans. The experiment is described as follows: Antimicrobial activity against azole-resistant Candida albicans isolate CA10 assessed as growth at 0.002 ug/ml after 48 hrs by microdilution checkerboard technique relative to control. In outline: as §3
The subject of experiment [15] is Candida albicans. Briefly: Antimicrobial activity against azole-resistant Candida albicans isolate CA10 assessed as growth at 0.125 ug/ml cotreated with 0.125 ug/ml calcineurin signaling inhibitor Tacrolimus after 48 hrs by microdilution checkboard technique relative to control. On the set-up: scale not given: the % may be the effect or the level left. In outline: as §3

Experiment [16] concerns Candida albicans. The experiment is described as follows: Antimicrobial activity against azole-resistant Candida albicans isolate CA10 assessed as growth at 16 ug/ml cotreated with 0.008 ug/ml calcineurin signaling inhibitor tacrolimus after 48 hrs by microdilution checkerboard technique relative to control. On the set-up: scale not given: the % may be the effect or the level left. In outline:
as §3

Experiment [17] deals with Candida albicans. Briefly: Antimicrobial activity against azole-resistant Candida albicans isolate CA10 assessed as growth at 0.5 ug/ml cotreated with 0.008 ug/ml calcineurin signaling inhibitor tacrolimus after 48 hrs by microdilution checkerboard technique relative to control. The arrangement: scale not given: the % may be the effect or the level left. In outline: as §3

The subject of experiment [18] is Candida albicans. Briefly: Antimicrobial activity against azole-resistant Candida albicans isolate CA10 assessed as growth at 32 ug/ml co-treated with 0.004 ug/ml calcineurin signaling inhibitor tacrolimus after 48 hrs by microdilution checkboard technique relative to control. The arrangement: scale not given: the % may be the effect or the level left. The gist of the method:
as §3

For experiment [19], the system named is Candida albicans. The experiment is described as follows: Antimicrobial activity against azole-resistant Candida albicans isolate CA10 assessed as growth at 64 ug/ml co-treated with 0.002 ug/ml calcineurin signaling inhibitor tacrolimus after 48 hrs by microdilution checkboard technique relative to control. On the set-up: scale not given: the % may be the effect or the level left. The gist of the method:
as §4

For experiment [20], the system named is Candida albicans. Briefly: Antimicrobial activity against azole-susceptible Candida albicans isolate CA8 co-treated with calcineurin signaling inhibitor tacrolimus after 48 hrs by microdilution checkerboard technique. Conditions: isolate CA8, 48 h. In outline: as §1
In experiment [21] the test system is Candida albicans. Briefly: Antimicrobial activity against azole-resistant Candida albicans isolate CA10 assessed as growth at 2 ug/ml cotreated with 0.004 ug/ml calcineurin signaling inhibitor tacrolimus after 48 hrs by microdilution checkerboard technique relative to control. The arrangement: scale not given: the % may be the effect or the level left. The gist of the method: as §3

Experiment [22] has as its system Candida albicans. The experiment is described as follows: Antimicrobial activity against azole-resistant Candida albicans isolate CA10 assessed as growth at 16 ug/ml cotreated with 0.063 ug/ml calcineurin signaling inhibitor tacrolimus after 48 hrs by microdilution checkerboard technique relative to control. The arrangement: scale not given: the % may be the effect or the level left. The gist of the method:
as §3

One may read the MIC as the least concentration at which growth counts as inhibited. Consider `OC(Cn1cncn1)(Cn1cncn1)c1ccc(F)cc1F` [FLUCONAZOLE], for which the MIC in the experiment with Candida albicans [1] was determined as 64 µg/mL (≈ 209 µM); with Candida albicans [2], 0.25 µg/mL; in the experiment with Candida albicans [9], 0.25 µg/mL; with Candida albicans [20] it was 66 µg/mL. The Activity in the experiment on Candida albicans [3] is recorded as 13%; in the experiment with Candida albicans [4] it was 21%; in the experiment on Candida albicans [5], 21%; in the experiment on Candida albicans [6] it was 18%; with Candida albicans [7] it was 11%; in the experiment with Candida albicans [8], 6%. For the same molecule, the Activity was determined as 16% in the experiment with Candida albicans [10]; 0% in the experiment on Candida albicans [11]; 50% with Candida albicans [12]; 42% in the experiment with Candida albicans [13]; 97% in the experiment on Candida albicans [14]; 25% in the experiment on Candida albicans [15]. Also, the Activity in the experiment with Candida albicans [16] was 24%; with Candida albicans [17], 34%; in the experiment on Candida albicans [18] it was 30%; in the experiment with Candida albicans [19] it was 28%; in the experiment with Candida albicans [21] it was 32%; with Candida albicans [22], 7%.
